Several values for one entry are separate records, joined by “and”; a condition that tells them apart may be missing. Identical values can stand only once.
How the values were obtained:
[1] = tested on: Saccharomyces cerevisiae strain GL7; assay: GL7 sterol auxotroph growth on sterol supplements; assay type: cell-based; details: sterol supplement, 72 h
Outline: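 S. cerevisiae GL7 (lanosterol synthase-defective, ergosterol auxotroph) grown in yeast-peptone-dextrose medium with Tween 80 (15 ml/l) and a sterol supplement at 5 mg/l, or no sterol, for 72 h. Cell density was followed to stationary phase. Sterols were recovered from cells and analysed.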

[2] = target: T1, AcCYP51 (Acanthamoeba castellanii, UniProt L8GJB3); assay: AcCYP51 sterol ligand binding, spectral titration; details: for AcCYP51 Kd: progressive titration of 4 M AcCYP51 with sterol in 40% (W/V) HPCP
[3] = target: T1, AcCYP51; assay: CYP51 reconstitution assay, AfCPR1 redox partner, products by GC-MS; assay type: biochemical; details: for Yield of 14-desmethyl product from substrate by AcCYP51 (GCMS): AfCPR1 redox partner; for AcCYP51 AfCPR kcat: CYP51 reconstitution assay, 50 μM sterol, AfCPR redox partner
[4] = target: Ac28-SMT (Acanthamoeba castellanii, UniProt L8GNG7); details: sterol 5 μM to 150 μM, 150 μM SAM, 80 μg SMT; cited from earlier work
[5] = target: Ac24-SMT (Acanthamoeba castellanii, UniProt L8GKC5); details: sterol 5 μM to 150 μM, 150 μM SAM, 80 μg SMT; cited from earlier work
[6] = tested on: Acanthamoeba castellanii trophozoites; assay: Time-dependent killing and regrowth in fresh medium; assay type: cell-based; details: inhibitor at approximate MAC, then fresh medium for a week
[7] = tested on: Acanthamoeba castellanii trophozoites; assay: Trophozoite toxicity assay; assay type: cell-based; details: for IC50: Acanthamoeba castellanii, 48 h, read-out: IC50 against trophozoite growth
[8] = tested on: Acanthamoeba castellanii; assay type: cell-based
[9] = tested on: Acanthamoeba castellanii resting cysts; assay: Cysticidal / excystment assay; assay type: cell-based; details: cysts from the SDS-treated process
[10] = tested on: Acanthamoeba castellanii trophozoites; assay: Trophozoite growth with cholesterol supplement; assay type: cell-based; details: 10μM in DMSO or as FBS
Outline: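 Axenic static cultures of strain ATCC 30010 were grown in 5 ml ATCC medium 712 in T-flasks at 25 °C with occasional hand shaking, seeded with about 1×10^4 trophozoites. The medium was supplemented with FBS, per ATCC medium, or with 10 µM cholesterol in DMSO. Cells were counted along the growth curve, with viability by trypan blue exclusion.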

CC(C)[C@@H](C)/C=C/[C@@H](C)[C@H]1CC[C@H]2[C@@H]3CC=C4C[C@@H](O)CC[C@]4(C)[C@H]3CC[C@]12C [compound 1, Ergosta-5,22-dienol]
GL7 cell density at stationary phase / growth arrest [1]: 1 × 10^8 cells/ml

CC(C)=CCC[C@@H](C)[C@H]1CC[C@@]2(C)[C@@H]3CC[C@H]4C(C)(C)[C@@H](O)CC[C@@]45C[C@@]35CC[C@]12C [compound 21, Cycloart-24(25)-enol]
Kd [2]: 18 ± 5 µM | Yield of 14-desmethyl product from substrate by AcCYP51 (GCMS) [3]: no metabolism occurred | AcCYP51 AfCPR kcat [3]: 0 s⁻¹ | 28-SMT kcat [4]: 0.0075 ± 0.0005 s⁻¹ | 24-SMT kcat [5]: 0.025 ± 0.0012 s⁻¹

CC(C)=CCCC(C)C1CCC2(C)C3=CCC4C(C)(C)C(O)CCC4(C)C3CCC12C (stereo not drawn) [compound 36, Lanosta-7,24(25)-dienol]
AcCYP51 AfCPR kcat [3]: 0 s⁻¹

CC[C@@H](C=C[C@@H](C)[C@H]1CC[C@H]2C3=CC=C4C[C@@H](O)CC[C@]4(C)[C@H]3CC[C@]12C)C(C)C [compound 11, Poriferasta-5,7,22-trienol]
GL7 cell density at stationary phase / growth arrest [1]: 1 × 10^8 cells/ml

C[C@H](CCCN(C)C)[C@H]1CC[C@@]2(C)[C@@H]3CC[C@H]4C(C)(C)[C@@H](O)CC[C@@]45C[C@@]35CC[C@]12C [25-azacycloartanol]
Growth after 48 h treated pellets were transferred to fresh medium [6]: no growth | IC50 [7]: 0.025 µM | MAC (minimum amoebicidal concentration) ([7]; lowest concentration with no visible live trophozoites, 48 hr): 1 to 3 µM

CC(C)=CCC[C@@H](C)[C@H]1CC[C@@]2(C)C3=C(CC[C@]12C)[C@@]1(C)CC[C@H](O)C(C)(C)[C@@H]1CC3 [compound 33, Lanosta-8,24(25)-dienol]
Kd [2]: 46 ± 3 µM | AcCYP51 AfCPR kcat [3]: 0.0283 ± 0.00017 s⁻¹ | 28-SMT kcat [4]: 0.00383 ± 0.00017 s⁻¹ | 24-SMT kcat [5]: 0.025 ± 0.00017 s⁻¹

CC(C)CCC[C@@H](C)[C@H]1CC[C@@]2(C)C3=C(CC[C@]12C)[C@@]1(C)CC[C@H](O)C(C)(C)[C@@H]1CC3 [compound 34, Lanost-8-enol]
AcCYP51 AfCPR kcat [3]: 0.0333 ± 3.3e-05 s⁻¹

C[C@@H](c1ncncc1F)[C@](O)(Cn1cncn1)c1ccc(F)cc1F [voriconazole, reference compound]
Number of cells at 48 h ([8]; reduced by a factor of 10, most dead by trypan blue staining): 2–3 × 10^4 cells/ml | Growth after 48 h treated pellets were transferred to fresh medium [6]: a few thousand trophozoites were evident | IC50 [7]: 0.14 µM

CC[C@@H](C=C[C@@H](C)[C@H]1CC[C@H]2[C@@H]3CC=C4C[C@@H](O)CC[C@]4(C)[C@H]3CC[C@]12C)C(C)C [compound 6, Poriferasta-5,22 -dienol]
GL7 cell density at stationary phase / growth arrest [1]: 1 × 10^8 cells/ml

O=c1[nH]c(=O)n([C@H]2C[C@H](O)[C@@H](CO)O2)cc1F [FUdR, 5-fluor-2-deoxyuridine]
Excystment of resting cysts into trophozoites under treatment [9]: easily excysted into trophozoites by 3 days | Encysted cells alive by trypan blue staining ([8]; cultures with inhibitor at stationary phase of control): > 95%

CC(C)=CCC[C@@H](C)[C@H]1CC[C@@]2(C)C3=C(CC[C@]12C)[C@@]1(C)CC[C@H](O)[C@@H](C)[C@@H]1CC3 [compound 37, 4α, 14α-Dimethylcholesta-8,24(25)-dienol]
AcCYP51 AfCPR kcat [3]: 0 s⁻¹ | 28-SMT kcat [4]: 0.0123 ± 0.00033 s⁻¹ | 24-SMT kcat [5]: 0.025 ± 0.00067 s⁻¹

C=C(CC[C@@H](C)[C@H]1CC[C@@]2(C)[C@@H]3CC[C@H]4[C@H](C)[C@@H](O)CC[C@@]45C[C@@]35CC[C@]12C)C(C)C [compound 24, 4α-Methylcycloart-24(28)-enol]
AcCYP51 Kd [2]: No fit | Yield of 14-desmethyl product from substrate by AcCYP51 (GCMS) [3]: ~ 1% | AcCYP51 AfCPR kcat [3]: 0.00067 ± 0.00017 s⁻¹

C=C(CC[C@@H](C)[C@H]1CC[C@@]2(C)C3=C(CC[C@]12C)[C@@]1(C)CC[C@H](O)[C@@H](C)[C@@H]1CC3)C(C)C [compound 10]
Kd [2]: 41 ± 3 µM | Yield of 14-desmethyl product from substrate by AcCYP51 (GCMS) ([3]; listed as obtusifoliol): < 95% and 95% | AcCYP51 AfCPR kcat [3]: 0.127 ± 0.00083 s⁻¹ | AcCYP51 AfCPR kcat ([3]; listed as obtusifoliol): 0.127 s⁻¹ | 28-SMT kcat [4]: 0 s⁻¹ | 24-SMT kcat [5]: 0 s⁻¹

C=C(CC[C@@H](C)[C@H]1CC[C@@]2(C)[C@@H]3CC[C@H]4C(C)(C)[C@@H](O)CC[C@@]45C[C@@]35CC[C@]12C)C(C)C [compound 27, Cycloart-24(28)-enol]
AcCYP51 Kd [2]: No fit | AcCYP51 AfCPR kcat [3]: 0 s⁻¹ | 28-SMT kcat [4]: 0.00383 ± 0.00083 s⁻¹ | 24-SMT kcat [5]: 0 s⁻¹

C=C(CCC(C)C1CCC2(C)C3=C(CCC12C)C1(C)CCC(O)C(C)(C)C1CC3)C(C)C (stereo not drawn) [compound 32, Lanosta-8,24(28)-dienol]
Kd [2]: 51 ± 10 µM | AcCYP51 AfCPR kcat [3]: 0.0533 ± 0.00067 s⁻¹

CC(C)=CCC[C@@H](C)[C@H]1CC[C@@]2(C)C3=C(CC[C@]12C)[C@@]1(C)CC[C@H](O)C[C@@H]1CC3 [compound 35, 14α-Methylcholest-8,24(25)-dienol]
AcCYP51 AfCPR kcat [3]: 0.0267 ± 0.0013 s⁻¹ | 28-SMT kcat [4]: 0.0065 ± 0.00033 s⁻¹ | 24-SMT kcat [5]: 0.025 ± 0.00083 s⁻¹

CC(C)CCC[C@@H](C)[C@H]1CC[C@H]2[C@@H]3CC=C4C[C@@H](O)CC[C@]4(C)[C@H]3CC[C@]12C [cholesterol]
Effect of supplement on trophozoite growth [10]: only a minor stimulation effect

CC(C)[C@@H](C)/C=C/[C@@H](C)[C@H]1CC[C@H]2C3=CC=C4C[C@@H](O)CC[C@]4(C)[C@H]3CC[C@]12C [compound 2, Ergosta-5,7,22-trienol]
GL7 cell density at stationary phase / growth arrest [1]: ~1 × 10^8 cells/ml

C=C(CC[C@@H](C)[C@H]1CC[C@H]2C3=CC[C@H]4[C@H](C)[C@@H](O)CC[C@]4(C)[C@H]3CC[C@]12C)C(C)C [compound 14, 4α-Methylergosta-7, 24(28)-dienol]
AcCYP51 AfCPR kcat [3]: 0 s⁻¹ | 28-SMT kcat [4]: 0.0133 ± 0.00067 s⁻¹ | 24-SMT kcat [5]: 0 s⁻¹

— publication PMC6180906 (Biochimica et biophysica acta. Molecular and cell biology …, 2018)
